In series [1] the test system is BCRP. The settings on record: cited from earlier work.
The target of series [2] is T1, BCRP (Rattus norvegicus, UniProt Q80W57).
T1 sequence (Q80W57 1-657): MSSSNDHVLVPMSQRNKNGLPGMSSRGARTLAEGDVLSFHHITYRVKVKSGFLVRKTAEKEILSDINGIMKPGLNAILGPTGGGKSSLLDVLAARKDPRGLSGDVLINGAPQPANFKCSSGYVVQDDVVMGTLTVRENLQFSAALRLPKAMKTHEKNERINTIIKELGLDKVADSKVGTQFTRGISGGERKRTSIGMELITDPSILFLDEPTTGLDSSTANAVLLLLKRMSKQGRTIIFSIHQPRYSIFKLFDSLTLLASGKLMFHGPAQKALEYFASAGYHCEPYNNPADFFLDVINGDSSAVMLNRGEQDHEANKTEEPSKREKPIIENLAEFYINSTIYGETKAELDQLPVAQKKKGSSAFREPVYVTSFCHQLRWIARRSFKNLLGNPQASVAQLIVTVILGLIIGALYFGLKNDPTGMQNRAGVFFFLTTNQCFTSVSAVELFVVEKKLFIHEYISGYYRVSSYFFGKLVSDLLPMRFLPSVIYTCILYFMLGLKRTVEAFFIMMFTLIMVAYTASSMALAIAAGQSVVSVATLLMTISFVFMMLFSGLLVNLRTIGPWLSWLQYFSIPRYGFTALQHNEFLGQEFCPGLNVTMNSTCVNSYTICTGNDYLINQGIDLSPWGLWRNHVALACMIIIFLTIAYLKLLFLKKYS
The series can be described thus: In vivo pharmacokinetic interaction with the BCRP substrate sulfasalazine. On the set-up: species or system Sprague-Dawley (SD) rats. The settings on record: rats; for half-life: male, Sprague-Dawley, rat, plasma, po, 2 mg/kg, t1/2 of sulfasalazine; for increase of sulfasalazine AUClast versus sulfasalazine alone / increase of sulfasalazine Cmax versus sulfasalazine alone: flavonol 5 mg/kg co-administered with sulfasalazine 2 mg/kg oral. Summed up:
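Male SD rats (8 weeks, 250–270 g), acclimatized 1 week and fasted overnight with water, n = 5/group. Oral sulfasalazine 2 mg/kg alone or co-administered with test flavonol 5 mg/kg. Plasma was separated at 4 °C and sulfasalazine measured by LC-MS/MS after methanol precipitation with IS. Noncompartmental analysis: AUClast by trapezoidal rule, Cmax observed. Groups were compared with Student's t-test; mean ± SD.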

The test system of series [3] is BCRP. The settings on record: read-out: IC50 for BCRP inhibition; cited from earlier work.
For series [4], the system named is BCRP. The settings on record: amentoflavone 30 mg/kg co-administered with mitoxantrone, rats; cited from earlier work.
A further series relates to MDCKII-BCRP cells. Put plainly: Reversal of BCRP-mediated resistance to SN-38. In kind it is cell-based, canine. Particulars: flavonol 5 µM; CC50 in MDCKII-BCRP comparable to mock cells.
For series [5], the target named is T2, BCRP (Homo sapiens, UniProt Q9UNQ0).
T2 sequence (Q9UNQ0 1-655): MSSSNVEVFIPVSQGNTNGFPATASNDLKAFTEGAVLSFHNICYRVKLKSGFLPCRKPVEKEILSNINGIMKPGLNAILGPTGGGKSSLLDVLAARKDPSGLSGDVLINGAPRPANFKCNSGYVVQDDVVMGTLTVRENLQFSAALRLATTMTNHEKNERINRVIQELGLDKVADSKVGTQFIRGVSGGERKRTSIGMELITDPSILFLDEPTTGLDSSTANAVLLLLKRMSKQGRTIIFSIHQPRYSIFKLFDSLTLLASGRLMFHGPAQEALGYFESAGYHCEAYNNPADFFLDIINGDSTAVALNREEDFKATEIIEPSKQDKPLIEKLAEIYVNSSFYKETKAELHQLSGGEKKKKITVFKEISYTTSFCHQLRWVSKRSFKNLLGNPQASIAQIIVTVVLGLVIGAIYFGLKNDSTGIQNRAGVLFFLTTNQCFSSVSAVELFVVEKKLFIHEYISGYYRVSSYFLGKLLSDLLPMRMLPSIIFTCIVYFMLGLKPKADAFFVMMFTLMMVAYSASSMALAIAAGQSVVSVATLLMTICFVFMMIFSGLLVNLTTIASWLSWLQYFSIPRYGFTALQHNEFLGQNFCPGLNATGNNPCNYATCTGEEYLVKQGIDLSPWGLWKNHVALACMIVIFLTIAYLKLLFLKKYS
The series can be described thus: BCRP inhibition, prazosin accumulation assay in MDCKII-BCRP cells. Particulars: for IC50: IC50 on BCRP activity, prazosin 5 µM, 20 min, MDCKII-BCRP; for inhibition at 20 min, 2 µM: human, pH 7.4.

Series [6] is described as follows: Plasma pharmacokinetics of the flavonols after oral co-administration. The settings on record: male, Sprague-Dawley, rat, 5 mg/kg. In kind it is in vivo, Sprague-Dawley (SD) rats. Summed up:
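Fasted male SD rats (8 weeks, 250–270 g; n = 5) were dosed orally with test flavonol 5 mg/kg together with sulfasalazine 2 mg/kg. Flavonol in plasma was quantified by LC-MS/MS: methanol/IS protein precipitation, C18 gradient of ammonium formate and formic acid–acetonitrile. Noncompartmental parameters: AUClast by trapezoidal rule, AUCinf by extrapolation, Cmax/Tmax observed, t1/2 from terminal slope; mean ± SD.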

The test system of series [7] is BCRP. Particulars: cited from earlier work. This is another data set of the same source.

In the case of `COc1cc(Nc2ncc(F)c(Nc3ccc4c(n3)N(COP(=O)(O)O)C(=O)C(C)(C)O4)n2)cc(OC)c1OC` [Fostamatinib], in the series with BCRP [1], the “increase of the plasma concentration of rosuvastatin” value was “approximately two-fold”. As a reminder, the half-life is how long it takes for the measured level to halve. Take `O=C(O)c1cc(/N=N/c2ccc(S(=O)(=O)Nc3ccccn3)cc2)ccc1O` [Sulfasalazine, sulfasalazine, reference compound]: the half-life was 1.76 ± 0.29 h on BCRP [2] (sulfasalazine 2 mg/kg oral + 3,4’-dimethoxyflavone 5 mg/kg) and 2.34 ± 1.23 h at BCRP [2] (sulfasalazine 2 mg/kg oral + 3,6,3’,4’-tetramethoxyflavone 5 mg/kg). The IC50 is the concentration needed to halve the response being measured. For the molecule `O=c1cc(-c2ccc(O)c(-c3c(O)cc(O)c4c(=O)cc(-c5ccc(O)cc5)oc34)c2)oc2cc(O)cc(O)c12` [amentoflavone], the IC50 in the series on BCRP [3] was roughly 4 µM. Further, the “increase of the AUC of mitoxantrone” value with BCRP [4] is 1.23 fold. As to `O=c1c(O)c(-c2cccc(O)c2)oc2cc(O)ccc12` [compound 8, 3,7,3’-Trihydroxyflavone], in the series with MDCKII-BCRP cells, the “reversal of BCRP-mediated resistance to SN-38” value (shortened to “reversal”) is listed as “almost completely reversed BCRP-mediated resistance to SN-38”. At BCRP [5], this molecule came in with an IC50 of less than 5 µM. As to `O=c1c(O)c(-c2ccc(O)cc2O)oc2cc(O)cc(O)c12` [compound 31, 3,5,7,2’,4’-Pentahydroxyflavone], the IC50 against BCRP [5] is greater than 10 µM. Take `Cc1c(O)cc(O)c2c(=O)c(O)c(-c3ccc(O)c(O)c3)oc12` [compound 32, 3,5,7,3’,4’-Pentahydroxy-8-methylflavone]: the IC50 against BCRP [5] is less than 5 µM. The same measure, in the same setting: to `COc1ccc2oc(-c3cccc(OC)c3OC)c(OC)c(=O)c2c1` [compound 47, 3,6,2’,3’-Tetramethoxyflavone] belongs greater than 10 µM; to `COc1ccc(-c2oc3cc(O)cc(O)c3c(=O)c2OC)cc1O` [compound 48, 5,7,3’-Trihydroxy-3,4’-dimethoxyflavone], less than 5 µM. Take `COc1cc(O)c2c(=O)c(OC)c(-c3ccc(OC)c(OC)c3)oc2c1` [compound 50, 5-Hydroxy-3,7,3’,4’-tetramethoxyflavone]: the “reversal” value with MDCKII-BCRP cells is given as “almost completely reversed BCRP-mediated resistance to SN-38”. The molecule further registered a half-inhibitory concentration (IC50) against BCRP [5] of less than 5 µM. For `COc1ccc(-c2oc3cc(OC)c(O)c(OC)c3c(=O)c2OC)cc1O` [compound 52, 6,3’-Dihydroxy-3,5,7,4’-tetramethoxyflavone], the IC50 against BCRP [5] is less than 5 µM.

In turn, `COc1ccc(-c2oc3cc(OC)c(OC)c(OC)c3c(=O)c2OC)cc1` [compound 53, 3,5,6,7,4’-Pentamethoxyflavone] registered an IC50 against BCRP [5] of less than 5 µM.

In the case of `O=c1c(O)c(-c2ccccc2)oc2cc(O)ccc12` [compound no. 7, 3,7-Dihydroxyflavone], at BCRP [5], the IC50 was less than 5 µM. In general, inhibition refers to how much of the control response was suppressed. Low values mean little suppression, high ones strong suppression. As for `O=c1c(O)c(-c2ccc(O)c(O)c2)oc2cc(O)cc(O)c12` [compound no. 27, 3,5,7,3’,4’-Pentahydroxyflavone], on BCRP [5], the IC50 is less than 5 µM and the inhibition at 20 min, 2 µM was determined as 45.9%. `COc1cc(-c2oc3cc(O)cc(O)c3c(=O)c2O)ccc1O` [compound no. 29, 3,5,7,4’-Tetrahydroxy-3’-methoxyflavone] showed an inhibition at 20 min, 2 µM on BCRP [5] of 45.5%. As usually defined, the AUC(0-t) is exposure summed from dosing to a finite time, without extrapolation to infinity. As usually defined, the Cmax is the highest concentration seen after dosing. For `COc1ccc(-c2oc3ccccc3c(=O)c2OC)cc1` [compound no. 37, 3,4’-Dimethoxyflavone], in series [6], the AUC(0-t) was 12.4 ± 5 ng·h/mL, the Cmax was 13.5 ± 8.8 ng/mL and the half-life was 0.54 ± 0.15 h. At BCRP [2], the “increase of sulfasalazine AUClast versus sulfasalazine alone” value turned out to be 1.79 fold and the “increase of sulfasalazine Cmax versus sulfasalazine alone” value is reported as “approximately 1.83 fold”. Take `COc1ccc2c(=O)c(OC)c(-c3ccc(O)c(OC)c3)oc2c1` [compound no. 43, 4’-Hydroxy-3,7,3’-trimethoxyflavone]: the “reversal” value in the series with MDCKII-BCRP cells is “almost completely reversed BCRP-mediated resistance to SN-38”. Also, on BCRP [5], the IC50 is less than 5 µM and the inhibition at 20 min, 2 µM amounted to 45.2%. Turning to `COc1ccc2oc(-c3ccc(OC)c(OC)c3)c(OC)c(=O)c2c1` [compound no. 46, 3,6,3’,4’-Tetramethoxyflavone], in series [6], the AUC(0-t) is 22.3 ± 1.6 ng·h/mL, the Cmax worked out at 13.3 ± 0.6 ng/mL and the half-life was 2.24 ± 0.17 h. On BCRP [2], the “increase of sulfasalazine AUClast versus sulfasalazine alone” value came to 1.74 fold and the “increase of sulfasalazine Cmax versus sulfasalazine alone” value was determined as 2.02 fold. Further, the “reversal” value in the series on MDCKII-BCRP cells is given as “almost completely reversed BCRP-mediated resistance to SN-38”. At BCRP [5], the IC50 was less than 5 µM and the inhibition at 20 min, 2 µM came to 49.9%. As for `COc1ccc(-c2oc3cc(OC)c(OC)c(OC)c3c(=O)c2OC)cc1OC` [compound no. 54, 3,5,6,7,3’,4’-Hexamethoxyflavone], on BCRP [5], the IC50 is less than 5 µM and the inhibition at 20 min, 2 µM worked out at 52%. Take `O=c1[nH]c(=O)c2c[nH]nc2[nH]1` [oxypurinol]: the prolongation of half-life in the series on BCRP [7] (individuals homozygous for the p.Q141K variant) is 1.8 fold.

With `CC(C)c1nc(N(C)S(C)(=O)=O)nc(-c2ccc(F)cc2)c1/C=C/[C@@H](O)C[C@@H](O)CC(=O)O` [rosuvastatin, reference compound], in the series on BCRP [7] (421CA or 421AA genotypes versus 421CC wild-type homozygous genotype), the “increase in maximum plasma concentration” value is 1.9 fold.

(Values after article PMC12325899 (Scientific Reports, 2025).)
